Where only a bound is given, the exact number is not on record here.

As a reminder, the IC50 is the concentration needed to halve the response being measured. As a reminder, the inhibition is the drop in the measured response relative to a control, in per cent. As a reminder, the CC50 is the concentration that lowers cell viability or growth by half. Higher therefore signals better tolerance by the cells.

For series [1], the system named is Human immunodeficiency virus 1. Description: Antiviral activity against VSV-G protein pseudotyped HIV1 system in HEK293T cells assessed as reduction in p24 level after 48 hrs by ELISA. Type of series: functional, organism-based. The following applies: Human immunodeficiency virus 1, HEK-293T. The method in brief:
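VSV-G-pseudotyped HIV used as a counter-screen to judge the specificity of HA-directed entry inhibitors.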

Series [2] is described as follows: Antiinflammatory activity in mouse peritoneal macrophages assessed as inhibition of LPS-induced NO production at 10 uM. Type of series: functional. Conditions: Peritoneal macrophage cell.
Series [3] relates to HEK293. Description: Cytotoxicity against HEK293 cells infected with VSV-G protein pseudotyped HIV1. Type of series: cell-based. The following applies: Homo sapiens.
A short description of series [4]: Cytotoxicity against HEK293 cells infected with Influenza A virus (A/Viet Nam/1203/2004(H5N1)). Type of series: cell-based. The following applies: human. In short, it runs like this:
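Cytotoxicity measured on 293T cells and reported as CC50 (μmol/L).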

Series [5] is described as follows: Antiinflammatory activity in mouse peritoneal macrophages assessed as inhibition of LPS-induced NO production at 1 uM. It counts as functional. The following applies: Peritoneal macrophage cell.
Series [6] has as its system HEK293. Nature of the series: Inhibition of Influenza A virus (A/Viet Nam/1203/2004(H5N1)) hemagglutinin-mediated entry in HEK293 cells compound pretreated with target cells for 15 mins prior infection measured 48 hrs post infection by luciferase reporter assay. It counts as cell-based. In short, it runs like this: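 Entry screen: HIV-based pseudotype bearing H5N1 hemagglutinin (HA). Compounds tested at 30.0 μM. Value reported as percent inhibition of HA-mediated entry.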
A general note: A reporter such as luciferase makes a cellular process visible.

Regarding `CC(=O)O[C@H]1C/C=C(\C)CC[C@@H]([C@H](C)CCC=C(C)C)[C@@H](O)/C=C/1C`, the IC50 in series [1] is 30.5 µM; in the series on HEK293 [3] it was above 60 µM. In series [2], the inhibition at 10 µM was below 50%.
`CC(C)=CCC[C@@H](C)[C@@H]1[C@H](O)C/C(C)=C/C/C=C(/C=O)[C@H]1C=O` registered a CC50 in series [4] above 60 µM. Besides, the inhibition at 1 µM in series [5] is below 50%. Moreover, the inhibition with HEK293 [6] was determined as 59%. Also, the inhibition at 10 µM in series [2] is 86%.
Regarding `C=C1CC[C@@H](O)[C@@]2(C)C[C@@H](OC(C)=O)C3=C(C(C)C)CC[C@]3(C)C[C@]12O`, the values for the IC50 (in series [1]; in the series on HEK293 [3]) were 16.1 µM and 53 µM, respectively. In addition, in series [2], the inhibition at 10 µM was below 50%.
`Cc1ccnc2c1NC(=O)c1cccnc1N2C1CC1` [NEVIRAPINE]: the IC50 in series [1] is 0.05 µM.
As for `C=C1C[C@@H](O)[C@@H]([C@H](C)CCC=C(C)C)[C@@H](O)[C@@H]2C(C)=CC[C@@H]12`, the IC50 is 26.1 µM in series [1] and above 60 µM in the series on HEK293 [3]. Moreover, the inhibition at 10 µM in series [2] was below 50%.
`C=C1C[C@H](O)[C@@H]([C@@](C)(O)CCC=C(C)C)[C@@H](O)[C@@H]2C(C)=CC[C@@H]12` registered a CC50 in series [4] above 60 µM. In the series with HEK293 [6], the inhibition came to 50%. Moreover, the inhibition at 10 µM in series [2] is below 50%.
In turn, `CC(C)=CCC[C@@H](C)[C@H]1C2=C(C(=O)OC2)[C@H]2C[C@H]2[C@H](C)C[C@H]1O` came in with a CC50 in series [4] above 60 µM. For the same molecule, the inhibition with HEK293 [6] was 62%. Besides, the inhibition at 10 µM in series [2] was below 50%.
`CC(=O)OC[C@@H]1/C(C=O)=C\C/C=C(\C)C[C@@H](O)[C@H]1[C@H](C)CCC=C(C)C`: the IC50 in series [1] was 21.9 µM; in the series on HEK293 [3], above 60 µM. Also, the inhibition at 10 µM in series [2] is below 50%.
Take `C=C1CC[C@@H]([C@@](C)(O)CCC=C(C)C)[C@@H](O)[C@@H]2C(C)=CC[C@@H]12`: in series [5], the inhibition at 1 µM was below 50%. Moreover, the IC50 in series [1] was 24 µM; in the series on HEK293 [3], above 60 µM. Moreover, the inhibition at 10 µM in series [2] amounted to 90%.
For the molecule `C/C1=C/CC/C(C)=C/C[C@@]2(C)CC[C@@](O)(C(C)C)[C@@H]2CC1=O` (relative stereo), the cytotoxic concentration (CC50) in series [4] was above 60 µM. Also, in the series on HEK293 [6], the inhibition was 56%. In addition, in series [2], the inhibition at 10 µM is below 50%.

Values taken from ChEMBL document CHEMBL3351586, “Diterpenes from a Chinese collection of the brown alga Dictyota plectens” (J Nat Prod, 2014).
